Assay results published in ChEMBL document CHEMBL3585303, “Progress towards small molecule menin-mixed lineage leukemia (MLL) interaction inhibitors with in vivo utility” (Bioorg Med Chem Lett, 2015).

Key:
[1] = Intrinsic clearance in human liver microsomes; format: ADME; conditions: read-out: CLH
[2] = Half life in rat at 0.2 mg/kg, iv; format: ADME, organism-based; conditions: in vivo
Outline: (§1)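 Rats received a single IV dose of 0.2 mg/kg, given either as a discrete dose or within an IV cassette study. Reported parameters were plasma clearance CLp (mL/min/kg), T1/2, and volume of distribution at steady state Vss (L/kg).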

[3] = Plasma clearance in rat at 0.2 mg/kg, iv; format: ADME, organism-based; outline: as §1
[4] = Unbound fraction in human plasma; format: ADME, cell-free
Outline: (§2)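 Plasma protein binding was determined in human, rat or mouse plasma and reported as the fraction unbound (fu).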

[5] = Volume of distribution at steady state in rat at 0.2 mg/kg, iv; format: ADME, organism-based; conditions: in vivo, read-out: Vdss; outline: as §1
[6] = Intrinsic clearance in rat liver microsomes; format: ADME; conditions: read-out: CLH
[7] = Unbound fraction in mouse plasma; format: ADME, cell-free; outline: as §2
[8] = Unbound fraction in rat plasma; format: ADME, cell-free; outline: as §2
[9] = biological target: Menin/Histone-lysine N-methyltransferase MLL (Homo sapiens, UniProt O00255); assay: Inhibition of menin-MLL1 interaction (unknown origin) incubated for 1 hr by fluorescein and Texas Red labeled MBM1 based fluorescence polarization assay; format: protein assay
[10] = system: MV4-11; assay: Growth inhibition of human MV4-11 cells; format: functional
[11] = Drug level in rat hepatic S9 fraction treated with compound 10b assessed as compound formation; format: ADME, tissue-based, Liver

Sequence of Menin/Histone-lysine N-methyltransferase MLL (O00255 whole entry): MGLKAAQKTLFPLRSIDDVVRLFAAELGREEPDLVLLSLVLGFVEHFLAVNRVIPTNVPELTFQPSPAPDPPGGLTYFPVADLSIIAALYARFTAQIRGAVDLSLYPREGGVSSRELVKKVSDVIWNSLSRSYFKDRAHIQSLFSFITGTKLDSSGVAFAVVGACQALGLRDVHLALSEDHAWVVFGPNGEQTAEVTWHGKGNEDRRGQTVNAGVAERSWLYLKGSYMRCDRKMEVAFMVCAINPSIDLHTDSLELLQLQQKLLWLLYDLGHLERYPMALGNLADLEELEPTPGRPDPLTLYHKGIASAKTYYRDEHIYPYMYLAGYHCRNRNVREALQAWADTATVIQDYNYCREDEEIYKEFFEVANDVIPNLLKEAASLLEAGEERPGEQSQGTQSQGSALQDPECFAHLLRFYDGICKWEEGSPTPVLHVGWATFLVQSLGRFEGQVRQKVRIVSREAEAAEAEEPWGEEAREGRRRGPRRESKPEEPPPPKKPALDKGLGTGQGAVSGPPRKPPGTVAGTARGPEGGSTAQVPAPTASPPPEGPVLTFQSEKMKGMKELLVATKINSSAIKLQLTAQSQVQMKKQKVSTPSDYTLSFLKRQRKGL
Sequence of Menin/Histone-lysine N-methyltransferase MLL (Q03164 1-2718 partner limits assumed): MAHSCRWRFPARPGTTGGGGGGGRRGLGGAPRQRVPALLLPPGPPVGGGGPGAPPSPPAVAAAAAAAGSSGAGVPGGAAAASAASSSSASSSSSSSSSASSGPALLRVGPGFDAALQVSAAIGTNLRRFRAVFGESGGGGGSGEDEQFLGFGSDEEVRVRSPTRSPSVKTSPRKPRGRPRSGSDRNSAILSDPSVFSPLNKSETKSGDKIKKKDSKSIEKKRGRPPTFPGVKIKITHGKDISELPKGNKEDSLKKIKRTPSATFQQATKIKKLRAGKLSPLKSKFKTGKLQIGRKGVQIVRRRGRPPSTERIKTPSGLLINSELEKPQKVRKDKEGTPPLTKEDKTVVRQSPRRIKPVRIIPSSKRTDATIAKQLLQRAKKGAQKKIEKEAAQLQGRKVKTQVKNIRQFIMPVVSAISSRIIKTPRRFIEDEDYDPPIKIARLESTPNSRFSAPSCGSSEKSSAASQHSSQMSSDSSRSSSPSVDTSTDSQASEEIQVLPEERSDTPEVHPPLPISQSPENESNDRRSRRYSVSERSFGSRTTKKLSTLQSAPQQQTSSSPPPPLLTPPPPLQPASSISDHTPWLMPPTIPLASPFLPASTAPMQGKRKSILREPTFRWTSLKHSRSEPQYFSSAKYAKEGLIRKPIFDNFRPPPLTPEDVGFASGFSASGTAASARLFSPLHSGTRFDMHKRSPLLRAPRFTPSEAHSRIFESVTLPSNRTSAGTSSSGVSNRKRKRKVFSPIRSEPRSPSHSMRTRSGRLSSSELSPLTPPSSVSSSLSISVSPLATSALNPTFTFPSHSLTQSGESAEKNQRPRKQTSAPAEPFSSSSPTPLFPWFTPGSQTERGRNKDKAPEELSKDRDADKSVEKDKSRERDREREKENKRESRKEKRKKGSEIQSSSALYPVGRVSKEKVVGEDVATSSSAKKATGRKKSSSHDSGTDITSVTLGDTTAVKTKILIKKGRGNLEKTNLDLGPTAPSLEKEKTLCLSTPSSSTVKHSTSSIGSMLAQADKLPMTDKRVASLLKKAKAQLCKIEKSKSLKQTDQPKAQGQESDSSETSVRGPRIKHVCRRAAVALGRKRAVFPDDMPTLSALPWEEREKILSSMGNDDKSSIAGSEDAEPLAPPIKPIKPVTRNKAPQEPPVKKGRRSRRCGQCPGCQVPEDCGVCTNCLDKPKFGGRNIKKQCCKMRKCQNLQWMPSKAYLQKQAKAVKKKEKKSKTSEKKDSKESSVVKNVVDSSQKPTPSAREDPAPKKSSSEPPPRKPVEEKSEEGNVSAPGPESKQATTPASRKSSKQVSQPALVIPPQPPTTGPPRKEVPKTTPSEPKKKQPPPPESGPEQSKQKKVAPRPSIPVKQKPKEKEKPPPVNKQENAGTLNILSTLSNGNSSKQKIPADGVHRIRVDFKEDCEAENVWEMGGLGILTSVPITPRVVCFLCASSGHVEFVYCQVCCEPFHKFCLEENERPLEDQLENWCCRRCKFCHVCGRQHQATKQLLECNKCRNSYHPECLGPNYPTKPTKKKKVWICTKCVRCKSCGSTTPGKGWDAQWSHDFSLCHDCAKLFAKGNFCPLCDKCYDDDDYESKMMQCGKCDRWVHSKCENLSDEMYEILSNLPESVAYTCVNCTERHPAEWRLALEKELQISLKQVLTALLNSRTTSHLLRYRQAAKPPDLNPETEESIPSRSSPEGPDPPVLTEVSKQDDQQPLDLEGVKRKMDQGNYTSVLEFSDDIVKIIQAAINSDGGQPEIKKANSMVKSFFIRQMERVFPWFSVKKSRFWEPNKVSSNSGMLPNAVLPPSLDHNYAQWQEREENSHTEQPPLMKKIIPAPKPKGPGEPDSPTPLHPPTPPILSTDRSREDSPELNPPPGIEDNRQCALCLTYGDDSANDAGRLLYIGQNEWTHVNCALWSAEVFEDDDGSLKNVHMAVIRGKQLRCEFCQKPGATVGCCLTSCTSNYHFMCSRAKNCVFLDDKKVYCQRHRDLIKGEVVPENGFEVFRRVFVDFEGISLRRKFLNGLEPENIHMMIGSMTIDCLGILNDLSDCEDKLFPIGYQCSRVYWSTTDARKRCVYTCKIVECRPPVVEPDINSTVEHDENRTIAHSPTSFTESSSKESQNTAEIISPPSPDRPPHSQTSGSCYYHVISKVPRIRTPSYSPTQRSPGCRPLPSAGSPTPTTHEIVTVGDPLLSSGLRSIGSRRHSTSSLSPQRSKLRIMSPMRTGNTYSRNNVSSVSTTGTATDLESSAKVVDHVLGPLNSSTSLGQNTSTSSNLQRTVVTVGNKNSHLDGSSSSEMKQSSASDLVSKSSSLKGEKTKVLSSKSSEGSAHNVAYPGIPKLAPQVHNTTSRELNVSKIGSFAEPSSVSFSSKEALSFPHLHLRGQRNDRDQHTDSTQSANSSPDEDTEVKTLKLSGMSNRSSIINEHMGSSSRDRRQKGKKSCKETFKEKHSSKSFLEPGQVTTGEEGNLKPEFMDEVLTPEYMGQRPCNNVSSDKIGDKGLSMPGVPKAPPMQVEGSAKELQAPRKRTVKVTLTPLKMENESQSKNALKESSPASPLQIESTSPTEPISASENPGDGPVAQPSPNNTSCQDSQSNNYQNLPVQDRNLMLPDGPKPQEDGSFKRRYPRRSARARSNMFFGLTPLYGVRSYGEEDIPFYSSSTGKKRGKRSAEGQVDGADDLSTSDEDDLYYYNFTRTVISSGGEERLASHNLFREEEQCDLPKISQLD
Sequence of Menin/Histone-lysine N-methyltransferase MLL (Q03164 2719-3969 partner limits assumed): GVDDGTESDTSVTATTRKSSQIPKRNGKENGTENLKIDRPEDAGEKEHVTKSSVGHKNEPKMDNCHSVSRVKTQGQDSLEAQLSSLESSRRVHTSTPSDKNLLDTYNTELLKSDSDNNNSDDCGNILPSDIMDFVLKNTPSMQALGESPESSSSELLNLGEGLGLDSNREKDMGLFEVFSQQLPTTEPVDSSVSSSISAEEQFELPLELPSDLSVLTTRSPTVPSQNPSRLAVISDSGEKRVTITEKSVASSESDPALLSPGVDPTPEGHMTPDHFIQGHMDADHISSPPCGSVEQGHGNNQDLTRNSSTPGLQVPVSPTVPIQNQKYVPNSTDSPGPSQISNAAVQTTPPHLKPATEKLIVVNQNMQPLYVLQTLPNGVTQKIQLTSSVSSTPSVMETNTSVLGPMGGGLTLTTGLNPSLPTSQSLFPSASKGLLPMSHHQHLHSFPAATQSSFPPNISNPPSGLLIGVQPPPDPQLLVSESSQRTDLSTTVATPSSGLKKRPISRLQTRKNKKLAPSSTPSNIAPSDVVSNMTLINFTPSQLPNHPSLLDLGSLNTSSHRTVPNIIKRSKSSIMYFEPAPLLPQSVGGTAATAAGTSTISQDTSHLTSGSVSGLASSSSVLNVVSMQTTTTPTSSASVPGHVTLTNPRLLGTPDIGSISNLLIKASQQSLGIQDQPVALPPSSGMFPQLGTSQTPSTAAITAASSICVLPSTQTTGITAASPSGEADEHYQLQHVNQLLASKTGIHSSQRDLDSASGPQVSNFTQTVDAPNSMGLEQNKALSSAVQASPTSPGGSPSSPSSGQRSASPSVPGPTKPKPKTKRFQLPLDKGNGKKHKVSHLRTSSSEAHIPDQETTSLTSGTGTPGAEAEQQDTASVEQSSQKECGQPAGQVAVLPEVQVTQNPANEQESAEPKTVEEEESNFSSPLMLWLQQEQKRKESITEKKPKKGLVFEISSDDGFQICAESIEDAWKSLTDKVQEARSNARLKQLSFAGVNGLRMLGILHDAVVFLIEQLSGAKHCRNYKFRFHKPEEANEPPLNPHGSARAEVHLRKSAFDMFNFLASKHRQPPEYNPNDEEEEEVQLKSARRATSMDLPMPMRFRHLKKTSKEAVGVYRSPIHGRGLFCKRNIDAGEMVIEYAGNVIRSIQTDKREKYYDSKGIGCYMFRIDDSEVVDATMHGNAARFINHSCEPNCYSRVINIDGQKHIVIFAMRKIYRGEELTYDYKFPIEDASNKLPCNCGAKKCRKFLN

CLint scaled [1] [mL/min/kg]	half-life [2] [h]	clearance [3] [mL/min/kg]	fraction unbound [4]	Vd [5] [L/kg]	CLint scaled [6] [mL/min/kg]	fraction unbound [7]	fraction unbound [8]	IC50 [9] [nM]	GI50 [10] [nM]	Drug metabolism [11]	SMILES
124	1.6	40	0.004	2.9	919	0.013	–	–	–	–	N#Cc1ccc(OCCCN2CCC(C(O)(c3ccccc3)C3CCCC3)CC2)cc1 (stereo unspecified)
77.4	–	–	0.117	–	558	0.192	–	–	–	–	N#Cc1ccc(OCCCN2CCC(C(O)(c3nccs3)C3CCCC3)CC2)cc1 (stereo unspecified)
69	2.8	32	0.04	7.2	273	–	0.108	460	–	–	N#Cc1ccc(OCCCN2CCC(C(O)(c3cccc(F)c3)c3nccs3)CC2)cc1 (stereo unspecified)
16.2	0.2	293	0.291	4.3	271	0.342	–	–	–	–	NS(=O)(=O)c1ccc(OCCCN2CCC(C(O)(c3ccccn3)C3CCCC3)CC2)cc1 (racemic)

Further lines, the compound ahead of its results:

SMILES	CLint scaled [1] [mL/min/kg]	half-life [2] [h]	clearance [3] [mL/min/kg]	fraction unbound [4]	Vd [5] [L/kg]	CLint scaled [6] [mL/min/kg]	fraction unbound [7]	fraction unbound [8]	IC50 [9] [nM]	GI50 [10] [nM]	Drug metabolism [11]
NS(=O)(=O)c1ccc(OCCCN2CCC(C(O)(c3cccc(F)c3)c3nccs3)CC2)cc1 (stereo unspecified)	50	1.4	26	0.17	4.4	206	0.166	0.322	–	–	–
CC1(C)CN=C(N2CCN(c3ncnc4sc(CC(F)(F)F)cc34)CC2)S1	–	–	–	–	–	–	–	–	–	3000	–
O[C@](c1cccc(F)c1)(c1ccccn1)C1CCNCC1	–	–	–	–	–	–	–	–	–	–	metabolite_detected
